Data set [1] deals with T1, DNA topoisomerase 1 (Homo sapiens) (UniProt P11387).
T1 sequence (whole entry): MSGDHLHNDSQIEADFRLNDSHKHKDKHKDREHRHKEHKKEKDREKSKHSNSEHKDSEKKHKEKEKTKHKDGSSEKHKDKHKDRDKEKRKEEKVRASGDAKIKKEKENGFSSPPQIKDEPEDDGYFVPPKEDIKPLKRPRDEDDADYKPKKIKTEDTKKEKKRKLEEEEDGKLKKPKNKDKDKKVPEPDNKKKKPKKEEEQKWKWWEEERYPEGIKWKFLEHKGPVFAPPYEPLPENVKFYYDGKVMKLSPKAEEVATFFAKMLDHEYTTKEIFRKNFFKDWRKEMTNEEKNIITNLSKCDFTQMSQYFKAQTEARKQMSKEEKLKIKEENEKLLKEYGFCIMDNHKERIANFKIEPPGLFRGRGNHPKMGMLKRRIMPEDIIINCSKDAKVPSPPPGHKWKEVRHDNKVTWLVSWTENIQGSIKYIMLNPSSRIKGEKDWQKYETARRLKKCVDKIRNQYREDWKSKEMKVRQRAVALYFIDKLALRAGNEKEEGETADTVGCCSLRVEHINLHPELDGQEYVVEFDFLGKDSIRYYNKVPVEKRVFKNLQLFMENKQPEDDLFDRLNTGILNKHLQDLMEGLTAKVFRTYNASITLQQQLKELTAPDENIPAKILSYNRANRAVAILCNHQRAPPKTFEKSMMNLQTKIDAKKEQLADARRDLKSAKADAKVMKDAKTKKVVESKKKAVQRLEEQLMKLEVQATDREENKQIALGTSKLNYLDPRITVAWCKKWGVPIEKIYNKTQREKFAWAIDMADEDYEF
Kind of data set: Inhibition of topoisomerase 1-mediated relaxation of supercoiled pBR322 DNA at 20 uM after 20 mins using ethidium bromide staining by electrophoresis relative to control. Put shortly: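 Nuclear extract (50 ng) used as the topoisomerase I source with 60 ng supercoiled pBR322 and 20 µM drug, 20 min at 37 °C. Reaction stopped with 0.05% SDS, then electrophoresis run without ethidium bromide and gel stained afterwards. Supercoiled band quantified by densitometry relative to DNA alone without enzyme (100%). Camptothecin at 50 µM was the positive control.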

In data set [2] the test system is Calf thymus DNA. Nature of the data set: Binding affinity to calf thymus DNA assessed as increase in melting temperature at 1 uM by spectrophotometer analysis. The format is nucleic-acid assay. The note with it: Bos taurus.
For data set [3], the target named is DNA topoisomerase 2-alpha (Homo sapiens) (UniProt P11388). Kind of data set: Inhibition of human recombinant topoisomerase 2 alpha-mediated Crithidia fasciculate kDNA decatenation at 20 uM relative to control. The gist of the method:
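Topoisomerase IIα decatenation of kDNA with 20 µM compound, analysed by gel electrophoresis. Fully decatenated open circular DNA band quantified by densitometry. Inhibition calculated as 100 minus percentage relative integrated band intensity. Etoposide included as a control.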

Data set [4] shares this target. Nature of the data set: Inhibition of human recombinant topoisomerase 2 alpha assessed as stabilization of enzyme-PBR322 DNA complex at 100 uM relative to control. The gist of the method:
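Closed circular pBR322 DNA with topoisomerase IIα and 100 µM compound at 37 °C; components mixed on ice before drug addition. Complexes trapped with SDS and products separated by gel electrophoresis containing ethidium bromide. Linear DNA bands quantified by densitometry relative to the band from 100 µM etoposide, set to 100%.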

Data set [5] deals with K562. Kind of data set: Cytotoxicity against human K562 cells after 72 hrs by MTS assay. The format is functional, cell-based. Conditions: K562, 72 h. The gist of the method: (§1)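 Suspension cultures in αMEM with 10% fetal calf serum: parental K562 and the etoposide-resistant sub-line K/VP.5, which has reduced topoisomerase IIα. Drugs freshly dissolved in DMSO (final ≤1.9% v/v) and given for 72 h, then MTS reduction read by absorbance. IC50 from triplicate data fitted to a four-parameter logistic equation. Resistance factor is IC50 in K/VP.5 divided by IC50 in K562.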

Data set [6] is described as follows: Cytotoxicity against human K/VP.5 cells after 72 hrs by MTS assay. In kind it is functional, cell-based. The note with it: K/VP.5, 72 h. Put shortly: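 Suspension cultures in αMEM with 10% fetal calf serum: parental K562 and the etoposide-resistant sub-line K/VP.5, which has reduced topoisomerase IIα. IC50 from triplicate data fitted to a four-parameter logistic equation. Resistance factor is IC50 in K/VP.5 divided by IC50 in K562.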

The test system of data set [7] is K562. Nature of the data set: Resistant factor, ratio of IC50 human K/VP.5 cells to IC50 for human K562 cells. In kind it is functional. Put shortly: as §1
A short description of data set [8]: Chemical stability in DMSO-d6 assessed as decomposition after 24 hrs. The format is physicochemical.
In data set [9] the test system is DC3F. Kind of data set: Cytotoxicity against hamster DC-3F cells. In kind it is functional, cell-based. The note with it: Cricetulus griseus.

pIC50: −log10 of the molar value.

Chain of DNA topoisomerase 2-alpha (Homo sapiens) (P11388 whole entry): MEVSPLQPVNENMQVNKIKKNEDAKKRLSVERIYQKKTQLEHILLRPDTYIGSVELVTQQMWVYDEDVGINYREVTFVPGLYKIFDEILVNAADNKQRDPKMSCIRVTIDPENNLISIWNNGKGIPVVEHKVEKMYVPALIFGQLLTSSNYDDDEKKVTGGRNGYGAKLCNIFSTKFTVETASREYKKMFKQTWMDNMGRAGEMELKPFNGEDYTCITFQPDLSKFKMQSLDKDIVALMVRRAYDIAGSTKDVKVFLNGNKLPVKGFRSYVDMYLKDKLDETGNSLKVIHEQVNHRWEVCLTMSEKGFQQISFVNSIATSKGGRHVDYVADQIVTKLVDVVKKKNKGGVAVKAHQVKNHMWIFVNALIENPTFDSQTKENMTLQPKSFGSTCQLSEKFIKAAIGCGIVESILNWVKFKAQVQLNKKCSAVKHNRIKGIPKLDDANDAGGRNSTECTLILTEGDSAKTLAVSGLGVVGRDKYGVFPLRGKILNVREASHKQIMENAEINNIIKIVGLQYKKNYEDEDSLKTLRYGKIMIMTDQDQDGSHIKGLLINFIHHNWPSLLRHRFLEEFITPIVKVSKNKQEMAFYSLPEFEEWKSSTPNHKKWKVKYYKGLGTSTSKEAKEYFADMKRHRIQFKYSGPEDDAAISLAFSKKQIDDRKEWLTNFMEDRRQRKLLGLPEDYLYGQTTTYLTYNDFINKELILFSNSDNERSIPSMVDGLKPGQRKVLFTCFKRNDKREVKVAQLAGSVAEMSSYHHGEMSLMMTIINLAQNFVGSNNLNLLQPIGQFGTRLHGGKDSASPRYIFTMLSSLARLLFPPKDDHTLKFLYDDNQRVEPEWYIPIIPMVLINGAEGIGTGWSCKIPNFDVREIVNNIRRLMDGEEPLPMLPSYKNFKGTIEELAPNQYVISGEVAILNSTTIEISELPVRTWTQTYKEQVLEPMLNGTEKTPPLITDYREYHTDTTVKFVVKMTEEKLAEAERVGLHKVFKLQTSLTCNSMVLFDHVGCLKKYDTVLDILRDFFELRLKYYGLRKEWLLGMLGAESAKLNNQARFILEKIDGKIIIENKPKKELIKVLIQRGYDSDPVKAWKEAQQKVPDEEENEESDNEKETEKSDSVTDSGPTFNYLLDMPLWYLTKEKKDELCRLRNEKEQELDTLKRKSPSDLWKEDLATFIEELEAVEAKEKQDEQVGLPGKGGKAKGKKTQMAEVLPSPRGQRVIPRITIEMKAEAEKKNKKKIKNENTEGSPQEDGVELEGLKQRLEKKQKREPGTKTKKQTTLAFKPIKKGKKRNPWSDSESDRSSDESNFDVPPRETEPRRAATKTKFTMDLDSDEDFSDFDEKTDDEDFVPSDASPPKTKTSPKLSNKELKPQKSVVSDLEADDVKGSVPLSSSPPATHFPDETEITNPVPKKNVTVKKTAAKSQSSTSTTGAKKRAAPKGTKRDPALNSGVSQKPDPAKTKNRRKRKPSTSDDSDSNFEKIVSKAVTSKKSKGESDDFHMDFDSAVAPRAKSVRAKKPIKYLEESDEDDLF

With `CN(C)CC(=O)Nc1cc(C(=O)NCCn2nc3c4c(cccc42)C(=O)c2ccccc2-3)n(C)c1`, the figures for the inhibition in [1] and in [3] were 16% and 94%, respectively. For the same molecule, the ΔTm in data set [2] is 1.6 °C. Besides, in [4], the % cleavage worked out at 18%. Moreover, the pIC50 in data set [5] is 5.57; in data set [6], 5.41. The “Ratio IC50” value in [7] is reported as 1.4.

Turning to `CN(C)CC(=O)Nc1cc(C(=O)Nc2cc(C(=O)NCCn3nc4c5c(cccc53)C(=O)c3c(Cl)cccc3-4)n(C)c2)n(C)c1`, the inhibition in data set [1] was determined as 31%; in data set [3], 97%. In data set [2], the ΔTm is 1.7 °C. The pIC50 in [5] was 6.72; in data set [6], 6.68. For the same molecule, the “Ratio IC50” value in data set [7] came to 1.1.

Turning to `Cn1cc(NC(=O)c2cc(NC(=O)OC(C)(C)C)cn2C)cc1C(=O)NCCn1nc2c3c(cccc31)C(=O)c1ccccc1-2`, the inhibition in data set [1] stood at 31%; in [3], 91%. Moreover, the ΔTm in data set [2] turned out to be 0.4 °C. In data set [4], the % cleavage amounted to 4%. Also, the pIC50 in data set [5] is 6.00; in data set [6], 6.09. For the same molecule, the “Ratio IC50” value in data set [7] is on record as 0.8.

For `NCCn1nc2c3c(cccc31)C(=O)c1ccccc1-2`, the values for the inhibition in data set [1] and in [3] were 100% and 75%, respectively. For the same molecule, in [2], the ΔTm turned out to be 2.2 °C. Further, the % cleavage in [4] is 29%. For the same molecule, the pIC50 in data set [5] is 5.74; in data set [6] it was 5.51. Further, in [7], the “Ratio IC50” value was 1.7.

For the molecule `Cn1cc(NC(=O)c2cc(N)cn2C)cc1C(=O)NCCn1nc2c3c(cccc31)C(=O)c1ccccc1-2`, the inhibition in data set [1] is 49%; in data set [3] it was 91%. Besides, in data set [2], the ΔTm was 2.7 °C. Further, in data set [4], the % cleavage is 6%. For the same molecule, the pIC50 was 5.39 in data set [5] and 5.19 in data set [6]. Further, the “Ratio IC50” value in [7] turned out to be 1.5.

Turning to `NCCn1nc2c3c(cccc31)C(=O)c1c(Cl)cccc1-2`, the inhibition in [1] came to 62%; in data set [3] it was 100%. In addition, the ΔTm in data set [2] was found to be 2.7 °C. Also, the % cleavage in data set [4] is 18%. Further, the pIC50 in [5] is 5.48; in data set [6], 5.46. The “Ratio IC50” value in data set [7] came out at 1.

In the case of `O=C1c2c(Cl)cccc2-c2nn(CCO)c3cccc1c23`, the results for the inhibition in data set [1] and in data set [3] were 70% and 56%, respectively. The ΔTm in data set [2] worked out at 0.3 °C. For the same molecule, the % cleavage in data set [4] was 14%. In addition, the negative logarithm of the IC50 (pIC50) in [5] was 4.84; in [6], 4.92. Besides, the “Ratio IC50” value in data set [7] was 0.8.

On to `Cn1cc(N)cc1C(=O)NCCn1nc2c3c(cccc31)C(=O)c1c(Cl)cccc1-2`, for which the results for the inhibition in data set [1] and in data set [3] were 14% and 91%, respectively. For the same molecule, the ΔTm in data set [2] was 0.8 °C. Also, the % cleavage in data set [4] is 29%. In addition, the pIC50 in [5] was 5.00; in data set [6] it was 4.94. Moreover, the “Ratio IC50” value in data set [7] was found to be 1.2.

With `Cn1cc(N)cc1C(=O)NCCn1nc2c3c(cccc31)C(=O)c1ccccc1-2`, the inhibition was found to be 10% in data set [1] and 94% in data set [3]. The ΔTm in data set [2] was 1.8 °C. For the same molecule, the % cleavage in data set [4] came to 26%. In addition, the negative logarithm of the IC50 (pIC50) was 4.90 in data set [5] and 4.66 in data set [6]. Further, the “Ratio IC50” value in [7] is given as 1.7.

With `Cn1cc(NC(=O)OC(C)(C)C)cc1C(=O)NCCn1nc2c3c(cccc31)C(=O)c1ccccc1-2`, the results for the inhibition in [1] and in [3] were 11% and 91%, respectively. Besides, the ΔTm in [2] worked out at 1.3 °C. Further, the % cleavage in data set [4] worked out at 18%. The pIC50 was 4.84 in [5] and 4.66 in [6]. The “Ratio IC50” value in [7] is reported as 1.5. Further, the Stability result in [8] is listed as “Stable”.

As for `Cn1cc(NC(=O)c2cc(NC(=O)OC(C)(C)C)cn2C)cc1C(=O)NCCn1nc2c3c(cccc31)C(=O)c1c(Cl)cccc1-2`, the values for the inhibition in data set [1] and in [3] were 47% and 97%, respectively. In addition, the ΔTm in data set [2] amounted to 1 °C. Further, in data set [4], the % cleavage turned out to be 24%. Further, the pIC50 in [5] was 5.70; in data set [6], 5.85. In data set [7], the “Ratio IC50” value stood at 0.7.

As for `O=C1c2ccccc2-c2nn(CCO)c3cccc1c23`, the inhibition came to 66% in data set [1] and 60% in [3]. Also, in data set [2], the ΔTm was found to be 0.9 °C. For the same molecule, the % cleavage in data set [4] amounted to 24%. The pIC50 in data set [5] is 4.92; in [6], 4.99. In data set [7], the “Ratio IC50” value is 0.9.

Consider `Cn1cc(NC(=O)c2cc(N)cn2C)cc1C(=O)NCCn1nc2c3c(cccc31)C(=O)c1c(Cl)cccc1-2`, for which the inhibition worked out at 52% in data set [1] and 94% in [3]. Besides, the ΔTm in data set [2] was determined as 0.6 °C. Moreover, the % cleavage in data set [4] came out at 16%. The pIC50 is 4.90 in data set [5] and 4.44 in [6]. In addition, in data set [7], the “Ratio IC50” value is listed as 2.9.

Turning to `COc1cccc2c1C(=O)c1c(O)c3c(c(O)c1C2=O)C[C@@](O)(C(=O)CO)C[C@@H]3O[C@H]1C[C@H](N)[C@H](O)[C@H](C)O1` [DOXORUBICIN], in [2], the ΔTm was 8.4 °C. Besides, the inhibition in data set [3] was 30%. In addition, the % cleavage in data set [4] stood at 0%. The pIC50 in data set [5] was 7.48.

Regarding `Cn1cc(NC(=O)c2cc(NC(=O)CNC(=N)N)cn2C)cc1C(=O)NCCC(=N)N` [NETROPSIN], the ΔTm in [2] turned out to be 5.7 °C. Besides, the inhibition in [3] stood at 39%. For the same molecule, in data set [4], the % cleavage came out at 0%. The pIC50 in data set [5] is less than 4.30; in data set [6], less than 4.30; in data set [9], 2.49.

For the molecule `CN(C)CC(=O)Nc1cc(C(=O)NCCn2nc3c4c(cccc42)C(=O)c2c(Cl)cccc2-3)n(C)c1`, the inhibition is 21% in [1] and 97% in data set [3]. Besides, in data set [2], the ΔTm is 0.6 °C. The % cleavage in data set [4] turned out to be 22%. Further, the pIC50 in data set [5] was 5.46; in [6] it was 5.28. The “Ratio IC50” value in data set [7] stood at 1.5.

With `Cn1cc(NC(=O)OC(C)(C)C)cc1C(=O)NCCn1nc2c3c(cccc31)C(=O)c1c(Cl)cccc1-2`, the inhibition worked out at 47% in data set [1] and 94% in data set [3]. The ΔTm in data set [2] was found to be 0.7 °C. Further, in data set [4], the % cleavage is 11%. In addition, the values for the pIC50 in data set [5] and in data set [6] were 4.97 and 4.96, respectively. Besides, the “Ratio IC50” value in [7] was 1. Moreover, the Stability entry in data set [8] is reported as “Stable”.

On to `CN(C)CC(=O)Nc1cc(C(=O)Nc2cc(C(=O)NCCn3nc4c5c(cccc53)C(=O)c3ccccc3-4)n(C)c2)n(C)c1`, for which the inhibition in data set [1] is 23%; in data set [3], 91%. For the same molecule, the ΔTm in [2] came out at 4.3 °C. Also, the pIC50 in [5] was 6.89; in data set [6], 6.85. In addition, the “Ratio IC50” value in [7] is 1.1.

Regarding `CN(C)CCNc1cccc2c1C(=O)c1cccc3c1c-2nn3CCNC(=O)c1cc(NC(=O)c2cc(NC(=O)CN(C)C)cn2C)cn1C`, the ΔTm in data set [2] is 5.3 °C. The pIC50 in data set [5] was 6.68; in data set [6] it was 6.20. Further, the “Ratio IC50” value in data set [7] turned out to be 3.

For the origin of these results see ChEMBL document CHEMBL1165940, “Design, synthesis and biological evaluation of a novel series of anthrapyrazoles linked with netropsin-like oligopyrrole carboxamides as anticancer agents” (Bioorg Med Chem, 2010).
